Experimental data from ChEMBL document CHEMBL1142730, “Design of HIV-1 protease inhibitors active on multidrug-resistant virus” (J Med Chem, 2005).
In brackets after ≈: the same amount, converted by molar mass.

Experiments:
[1] = test system: Human immunodeficiency virus 1; assay: Protease inhibitory activity against HIV-1 r13025 mutant strain was determined; type: functional, organism-based
[2] = test system: Human immunodeficiency virus 1; assay: Toxicity value against wild type HIV-1 IIIB was determined; type: functional
How it was run: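 MT4 cells (150 000 cells/mL) mock-infected, run in parallel with HIV-infected cultures over an identical compound concentration range. Incubated 3 days at 37 °C, 5% CO₂. Reduced expression of the […] GFP reporter serves as the toxicity marker.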

[3] = test system: Human immunodeficiency virus 1; assay: Protease inhibitory activity against HIV-1 r13034 mutant strain was determined; type: functional, organism-based
[4] = test system: Human immunodeficiency virus 1; assay: Protease inhibitory activity against wild type HIV-1 IIIB was determined; type: functional, organism-based
[5] = test system: Human immunodeficiency virus 1; assay: Protease inhibitory activity against HIV-1 r13363 mutant strain was determined; type: functional, organism-based
[6] = test system: Human immunodeficiency virus 1; assay: Protease inhibitory activity against HIV-1 GSS004421 mutant strain was determined; type: functional, organism-based
Rattus norvegicus = species on record: Rattus norvegicus; assay: In vitro metabolic stability value after 30 min of incubation with liver microsomes of rat was determined; type: functional; conditions: Microsome
How it was run: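 Compound at 10 µM incubated at 37 °C with dog, human or rat liver microsomes. Residual parent compound quantified directly by LC-MS. Value is percent parent remaining after 30 min.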

Caco-2 [7] = assay: In vitro increase in apparent permeability from apical to basolateral was determined in Caco-2 (human colon carcinoma) cells; type: functional, cell-based
How it was run: (§1)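 Caco-2 monolayer apparent permeability measured apical-to-basolateral and basolateral-to-apical; reported as Papp in cm/s (×10⁶).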

[8] = In vitro solubility at was determined; pH=7; type: ADME
How it was run: (§2)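 Aqueous solubility measured at pH 5 and pH 7, expressed in […].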

[9] = In vitro solubility at was determined; pH=5; type: ADME; how it was run: as §2
Caco-2 [10] = assay: In vitro increase in apparent permeability from basolateral to apical was determined in Caco-2 (human colon carcinoma) cells; type: functional, cell-based; how it was run: as §1
[11] = Maximum plasma concentration value in dog was determined at a dosage of 20 mg/kg; type: ADME, organism-based, Canis lupus familiaris; set-up: dose 20 mg/kg
How it was run: (§3)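 Oral dosing in dog at 20 mg/kg, coadministered with ritonavir. Compound given as a solution in PEG400 or in 40% w/v hydroxypropyl-β-cyclodextrin with 2% citric acid. Plasma Cmax, Tmax, t1/2 and AUC determined.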

[12] = In vivo area under the concentration time curve value in dog was determined at a dosage of 20 mg/kg; type: ADME, organism-based, Canis lupus familiaris; set-up: dose 20 mg/kg; how it was run: as §3
[13] = In vivo time to reach maximum plasma concentration value in dog was determined at a dosage of 20 mg/kg; type: ADME, organism-based, Canis lupus familiaris; set-up: dose 20 mg/kg; how it was run: as §3
[14] = In vivo half life value in dog was determined at a dosage of 20 mg/kg; type: ADME, organism-based, Canis lupus familiaris; set-up: dose 20 mg/kg; how it was run: as §3
[15] = molecular target: Human immunodeficiency virus type 1 protease (Human immunodeficiency virus 1, UniProt Q72874); assay: Binding affinity against HIV-1 protease
How it was run: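 Isothermal titration calorimetry by displacement: the protease was pre-titrated with acetylpepstatin (300 µM) as the weaker binder, then the inhibitor (125 or 200 µM in the syringe) was injected to saturation into protease (9–21 µM). Buffer was 10 mM sodium acetate pH 5.0, 2% DMSO, 2 mM TCEP. Heats of dilution were subtracted, and each run was done at least twice.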

| Compound | pEC50 [1] | pCC50 [2] | pEC50 [3] | EC50 [4] | pEC50 [5] | pEC50 [6] | Metabolic stability (Rattus norvegicus) | Papp (Caco-2 [7]) | solubility [8] | solubility [9] | Papp (Caco-2 [10]) | Cmax [11] | AUC [12] | Tmax [13] | half-life [14] | Kd [15] |
| --- | --- | --- | --- | --- | --- | --- | --- | --- | --- | --- | --- | --- | --- | --- | --- | --- |
| CC(C)CN(C[C@@H](O)[C@H](Cc1ccccc1)NC(=O)OC1CCOC1)S(=O)(=O)c1ccc(N)cc1 (single isomer, unassigned) | 6.43 | < 4.49 | 6.01 | 43.7 nM | 4.95 | 5.75 | – | – | – | – | – | – | – | – | – | – |
| Cc1cccc(C)c1OCC(=O)N[C@@H](Cc1ccccc1)[C@@H](O)C[C@H](Cc1ccccc1)NC(=O)[C@H](C(C)C)N1CCCNC1=O [LOPINAVIR] | 7.84 | 4.95 | 6.59 | 9.77 nM | 6.28 | 6.02 | – | – | – | – | – | – | – | – | – | – |
| CC(C)CN(C[C@@H](O)[C@H](Cc1ccccc1)NC(=O)O[C@H]1CO[C@H]2OCC[C@H]21)S(=O)(=O)c1ccc2nc(NCCN(C)C)oc2c1 | 6.87 | < 4.49 | 7.61 | 81.3 nM | 6.7 | 6.81 | – | – | – | – | – | – | – | – | – | – |
| CC(C)c1nc(CN(C)C(=O)N[C@H](C(=O)N[C@@H](Cc2ccccc2)C[C@H](O)[C@H](Cc2ccccc2)NC(=O)OCc2cncs2)C(C)C)cs1 [RITONAVIR] | 5.99 | 4.53 | 5.3 | 64.6 nM | 4.89 | 4.97 | – | – | – | – | – | – | – | – | – | – |
| CC(C)CN(C[C@@H](O)[C@H](Cc1ccccc1)NC(=O)O[C@H]1CO[C@H]2OCC[C@H]21)S(=O)(=O)c1ccc2nc(NCCCN(C)C)sc2c1 | 7.69 | 4.73 | 8.17 | 57.5 nM | 7.53 | 7.72 | – | – | – | – | – | – | – | – | – | – |
| CC(C)(C)NC(=O)[C@@H]1C[C@@H]2CCCC[C@@H]2CN1C[C@@H](O)[C@H](Cc1ccccc1)NC(=O)[C@H](CC(N)=O)NC(=O)c1ccc2ccccc2n1 | 6.83 | 4.68 | 5.91 | 26.3 nM | 7.54 | 6.3 | – | – | – | – | – | – | – | – | – | – |
| CC(C)CN(C[C@@H](O)[C@H](Cc1ccccc1)NC(=O)O[C@H]1CO[C@H]2OCC[C@H]21)S(=O)(=O)c1ccc2nc(N(C)CCN3CCCC3)sc2c1 | 6.5 | 4.52 | 6.85 | 5.62 nM | 5.64 | 6.29 | – | – | – | – | – | – | – | – | – | – |
| CNCCNc1nc2ccc(S(=O)(=O)N(CC(C)C)C[C@@H](O)[C@H](Cc3ccccc3)NC(=O)O[C@H]3CO[C@H]4OCC[C@H]43)cc2s1 | 6.49 | < 4.49 | 6.43 | 209 nM | 6.11 | 6.5 | – | – | – | – | – | – | – | – | – | – |
| CC(C)CN(C[C@@H](O)[C@H](Cc1ccccc1)NC(=O)O[C@H]1CO[C@H]2OCC[C@H]21)S(=O)(=O)c1ccc2nc(N(C)C)sc2c1 | 7.31 | < 4.49 | – | 3.47 nM | 5.36 | 6.59 | – | – | – | – | – | – | – | – | – | – |
| CC(C)CN(C[C@@H](O)[C@H](Cc1ccccc1)NC(=O)O[C@H]1CO[C@H]2OCC[C@H]21)S(=O)(=O)c1ccc2nc(NCCN(C)C)sc2c1 | 7.84 | < 4.49 | 8.09 | 11.2 nM | 7.67 | 7.9 | 19% | 6.1e-06 cm/s | 40 µg/mL (≈ 59.2 µM) | 410 µg/mL (≈ 607 µM) | 2.66e-05 cm/s | – | – | – | – | – |
| CC(C)CN(C[C@@H](O)[C@H](Cc1ccccc1)NC(=O)O[C@H]1CO[C@H]2OCC[C@H]21)S(=O)(=O)c1ccc2nc(N(C)CCCN(C)C)sc2c1 | 6.95 | 4.68 | 7.32 | 14.8 nM | 6.08 | 6.71 | 47% | 2e-06 cm/s | 1180 µg/mL (≈ 1680 µM) | 1640 µg/mL (≈ 2330 µM) | 8.5e-06 cm/s | 1680 ng/mL | 6590 ng·h/mL | 60 min | 174 min | – |
| CC(C)CN(C[C@@H](O)[C@H](Cc1ccccc1)NC(=O)O[C@H]1CO[C@H]2OCC[C@H]21)S(=O)(=O)c1ccc2ncsc2c1 | 7.83 | < 4.49 | 8.11 | 1.1 nM | 6.57 | 7.78 | – | – | – | – | – | – | – | – | – | – |
| CNc1nc2ccc(S(=O)(=O)N(CC(C)C)C[C@@H](O)[C@H](Cc3ccccc3)NC(=O)O[C@H]3CO[C@H]4OCC[C@H]43)cc2s1 | 8.81 | < 4.49 | 8.81 | 0.912 nM | 7.81 | 8.59 | 72% | 1.93e-05 cm/s | < 10 µg/mL | < 10 µg/mL | 1.42e-05 cm/s | – | – | – | – | – |
| CC(C)CN(C[C@@H](O)[C@H](Cc1ccccc1)NC(=O)O[C@H]1CO[C@H]2OCC[C@H]21)S(=O)(=O)c1ccc2nc(N)sc2c1 | 8.51 | 4.77 | 8.42 | 9.12 nM | 7.9 | 8.59 | 77% | 9.9e-06 cm/s | < 10 µg/mL | < 10 µg/mL | 2.73e-05 cm/s | – | – | – | – | – |
| CC(C)CN(C[C@@H](O)[C@H](Cc1ccccc1)NC(=O)O[C@H]1CO[C@H]2OCC[C@H]21)S(=O)(=O)c1ccc2nc(N(C)C)oc2c1 | 6.66 | < 4.49 | 6.92 | 4.17 nM | 5.38 | 6.58 | – | – | – | – | – | – | – | – | – | – |
| COC(=O)N[C@H](C(=O)N[C@@H](Cc1ccccc1)[C@@H](O)CN(Cc1ccc(-c2ccccn2)cc1)NC(=O)[C@@H](NC(=O)OC)C(C)(C)C)C(C)(C)C [ATAZANAVIR] | 5.78 | 4.53 | – | 15.1 nM | 7.23 | 7.32 | – | – | – | – | – | – | – | – | – | – |
| CC(C)CN(C[C@@H](O)[C@H](Cc1ccccc1)NC(=O)O[C@H]1CO[C@H]2OCC[C@H]21)S(=O)(=O)c1ccc2nc(NCCN3CCCC3)oc2c1 | 7.12 | 4.49 | 7.48 | 26.3 nM | 6.88 | 7.21 | – | – | – | – | – | – | – | – | – | – |
| CC(C)CN(C[C@@H](O)[C@H](Cc1ccccc1)NC(=O)O[C@H]1CO[C@H]2OCC[C@H]21)S(=O)(=O)c1ccc2nc(N(C)CCCN3CCCC3)oc2c1 | 6.63 | < 4.49 | 6.34 | 69.2 nM | 5.22 | 6.22 | – | – | – | – | – | – | – | – | – | – |
| CC(C)CN(C[C@@H](O)[C@H](Cc1ccccc1)NC(=O)O[C@H]1CO[C@H]2OCC[C@H]21)S(=O)(=O)c1ccc2nc(N(C)CCCN3CCCC3)sc2c1 | 6.16 | 4.58 | 7.36 | 24 nM | 5.52 | 6.81 | – | – | – | – | – | – | – | – | – | – |
| Cc1c(O)cccc1C(=O)N[C@@H](CSc1ccccc1)[C@H](O)CN1C[C@H]2CCCC[C@H]2C[C@H]1C(=O)NC(C)(C)C | 5.31 | 4.75 | 5.9 | 70.8 nM | 5.82 | 6.28 | – | – | – | – | – | – | – | – | – | – |
| CC(C)CN(C[C@@H](O)[C@H](Cc1ccccc1)NC(=O)O[C@H]1CO[C@H]2OCC[C@H]21)S(=O)(=O)c1ccc2nc(NCCN3CCCC3)sc2c1 | 7.88 | < 4.49 | 7.91 | 11 nM | 7.49 | 7.86 | 56% | 3.5e-06 cm/s | < 10 µg/mL | 90 µg/mL (≈ 128 µM) | 2.17e-05 cm/s | 1970 ng/mL | 6050 ng·h/mL | 30 min | 99.6 min | 0.0637 nM |
| CC(C)CN(C[C@@H](O)[C@H](Cc1ccccc1)NC(=O)O[C@H]1CO[C@H]2OCC[C@H]21)S(=O)(=O)c1ccc2nc(N(C)CCN3CCCC3)oc2c1 | 6.65 | < 4.49 | 6.73 | 33.1 nM | 5.85 | 6.55 | – | – | – | – | – | – | – | – | – | – |
| CCC[C@@]1(CCc2ccccc2)CC(O)=C([C@H](CC)c2cccc(NS(=O)(=O)c3ccc(C(F)(F)F)cn3)c2)C(=O)O1 | 5.74 | < 4.49 | – | 501 nM | 6.15 | 6.73 | – | – | – | – | – | – | – | – | – | – |
| CC(C)(C)NC(=O)[C@@H]1CN(Cc2cccnc2)CCN1C[C@@H](O)C[C@@H](Cc1ccccc1)C(=O)N[C@H]1c2ccccc2C[C@H]1O.O | 5.97 | < 4.49 | 5.9 | 39.8 nM | 6.39 | 6.47 | – | – | – | – | – | – | – | – | – | – |
